A3G deaminase = inhibitors of human APOBEC3G DNA deaminase. Q9HC16. recombinant A3G, ssDNA deamination FAM/TAMRA fluorescence. inhibition, % at 20 µM. 0.28% of 330,000 active;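 active = inhibition of at least 40% at 20 µM, with no more than 30% in the related APOBEC3A deaminase screen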;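 note: plate controls were DMSO wells with A3G for no effect and wells lacking A3G enzyme for full effect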
Target sequence (Q9HC16 whole entry, looked up): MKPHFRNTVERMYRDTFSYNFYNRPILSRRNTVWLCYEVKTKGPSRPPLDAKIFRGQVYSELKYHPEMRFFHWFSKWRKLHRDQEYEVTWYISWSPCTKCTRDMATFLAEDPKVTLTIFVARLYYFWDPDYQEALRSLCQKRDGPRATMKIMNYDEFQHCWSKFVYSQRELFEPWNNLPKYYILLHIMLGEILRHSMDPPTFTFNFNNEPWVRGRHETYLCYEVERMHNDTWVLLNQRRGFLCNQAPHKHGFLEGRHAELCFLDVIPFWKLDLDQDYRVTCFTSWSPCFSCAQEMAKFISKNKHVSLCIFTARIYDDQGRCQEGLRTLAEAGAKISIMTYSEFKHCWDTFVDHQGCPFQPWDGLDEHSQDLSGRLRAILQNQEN
A3A deaminase = human APOBEC3A DNA deaminase inhibition; recombinant A3A, FAM/TAMRA ssDNA deamination fluorescence; inhibition, % at 20 µM; 0.41% of 330,000 active;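 active = at least 40% inhibition at 20 µM here, with at most 30% in a related deaminase screen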;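 note: plate controls were A3A with DMSO for no effect and wells lacking A3A enzyme for full effect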
UCH37 DUB inh = blocks the human deubiquitinase UCH37. Q9Y5K5. purified proteasome/UCH37, Ub-AMC cleavage fluorescence. inhibition, % (no concentration beside the values). 0.33% of 330,000 active;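 active = mean inhibition over replicate wells above about 20%, limit read from the data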;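 note: 0% = compound-free wells with enzyme and 100% = wells lacking proteasome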
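Reagent: Ub-AMC substrate; assay system: Proteasome-associated human UCH37 deubiquitinase; controls: no-proteasome and no-compound wells; read-out: % inhibition of Ub-AMC cleavage fluorescence; timing: 30 min preincubation with enzyme, 25 min cleavage at room temperature; signal: AMC fluorescence from Ub-AMC cleavage, excitation 355 nm, emission 460 nm; buffer or medium: Tris-HCl pH 7.4 plus ovalbumin, ATP-MgCl2, DTT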
AHR act = human AHR activation | AHR-responsive luciferase reporter cells, luminescence | activation, % at 5 µM | 2.5% of 320,000 active | AID 2796; in the data active = activation above about 47%;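 note: 0% = vehicle wells and 100% = reference agonist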
PolyA inhibitor = yeast polyadenylation inhibition; S. cerevisiae SKY197-pL101 polyadenylation reporter, beta-gal luminescence; efflux-impaired pdr1/pdr3 knockout yeast; score 100 = 6 SD above DMSO; activity score, % at 12 µM; 0.02% of 300,000 active; AID 1875;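 active = lowest replicate activity score at least 50, where 100 means six control SD above control mean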;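 note: yeast exposed to compound for 9 h at 30 °C; higher score means more reporter readthrough which indicates perturbed polyadenylation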
Arrestin-AP2 inh = human beta-arrestin and AP2 interaction inhibition; inhibition, % at 10 µM; FITC-arrestin peptide / GST-AP2 beads, flow cytometry; AP2 beta2 appendage carries R879A mutation; 0.31% of 340,000 active;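 active = inhibition above a set limit, near 3 SD of compounds lacking own fluorescence, cut at about 54% in these data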;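 note: plate controls were DMSO wells for no effect and 5 µM unlabelled arrestin peptide for full effect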
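Material – AP2 appendage R879A on GSH beads · Buffer or medium – PBS with 0.05% Tween 20 and 0.1% BSA · Probe or stimulus – fluorescein-tagged arrestin peptide at 50 nM final · Incubation – compound with beads 12 min RT, then probe 1 h RT · Detection – high-throughput flow cytometry of beads, ex 488, em 535 nm · Evaluation – percent response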
Numbers without * were called inactive; / = no result given. Compounds with a hit are over-represented: about 3.4% of the library has one in this group of screens.

SMILES	A3G deaminase	A3A deaminase	UCH37 DUB inh	AHR act	PolyA inhibitor	Arrestin-AP2 inh
N#C/C(=C/c1ccc(-c2ccc(S(N)(=O)=O)cc2)o1)C(=O)Nc1ccccc1	3.0	6.1	-12.2	21.1	4.7	-4.4
COc1cc(C(N)=O)cc(Cl)c1OC	-4.4	-0.3	0.5	0.3	14.1	22.8
O=C1/C(=C\c2cccs2)Sc2ccc3ccccc3c21	-8.2	19.6	0.7	62.0*	/	6.7
CCOC(=O)C1CCN(S(=O)(=O)c2ccc3c(c2)CCCN3C(C)=O)CC1	-0.5	1.5	3.3	0.7	4.8	4.9
Cn1cc([N+](=O)[O-])c(C(=O)NCc2cc3cc(Cl)ccc3[nH]2)n1	-7.7	-4.5	6.0	48.5*	-8.1	/
O=C(Nc1ccc(CN2CCOCC2)cc1)c1ccc(-c2cccc(Cl)c2)o1	-4.8	-3.5	0.3	-4.2	0.0	0.7
CCCc1c(C)nn(C(=O)C(C#N)=NNc2ccccc2[N+](=O)[O-])c1C	/	/	13.5	/	/	/
O=C(NN=Cc1ccco1)c1cncc(Br)c1	/	/	3.9	/	/	/
CCC1(C)Cc2c(sc3nc(NN)n(C)c(=O)c23)CO1 (configuration not stated)	-2.0	0.5	-1.5	62.4*	3.0	4.5
O=C(O)c1cccc(NN=Cc2sc(N3CCOCC3)nc2-c2ccccc2)c1	/	/	-7.6	/	/	/
Cn1cc([N+](=O)[O-])c(C(=O)NN=Cc2cc3c(cc2Br)OCO3)n1	/	/	10.7	/	/	/
O=C(/C=C1\NCC2c3ccccc3CCN2C1=O)c1ccccc1 (configuration not stated)	29.2	-2.4	3.6	62.2*	-2.7	12.7
Cn1nc(-c2ccccc2)nc1-c1ccccc1	-6.2	-2.1	1.9	48.3*	-12.3	15.9
C/C(=N\NC(=S)Nc1cccc(C)c1)c1cc2ccccc2o1	2.8	1.4	/	48.5*	-11.4	5.0
Cn1nc(C(=O)N2CCN(c3cccc(Cl)c3)CC2)c2c1-c1ccccc1S(=O)(=O)C2	-4.8	-3.7	6.1	0.9	-7.5	-10.8
CCCCNC(=S)N/N=C/c1ccc(C)s1	-0.9	-1.5	/	74.6*	-18.2	1.9
CCCONC(=O)Nc1ccccc1[N+](=O)[O-]	-1.2	1.6	6.0	53.3*	-8.2	0.9
CC(=O)c1cccc(NC(=O)C2CC(=O)N(C3CCCC3)C2)c1 (configuration not stated)	-7.8	-4.4	-0.8	0.3	/	34.3
CCCCNC(=O)CSc1nc2ccc(N3CCOCC3)cc2c(=O)n1CCc1ccccc1	3.0	2.2	-50.3	58.3*	-6.4	2.5
CC(C)C1N=C(c2ccc3c(c2)OCO3)CC(c2ccccc2O)N1 (configuration not stated)	3.6	-0.2	1.1	59.0*	-12.5	-4.5
CC(OC(=O)c1ccccc1C(=O)N(C)c1ccccc1)C(=O)Nc1ccc(C(N)=O)cc1 (configuration not stated)	-11.7	13.0	0.9	4.6	36.7	-3.7
O=C(NNC(=O)c1sccc1-n1cccc1)c1cccs1	-7.6	-3.0	4.0	47.1*	17.5	18.2
CN(C)c1cccc(C(=O)NN=Cc2ccsc2)c1	/	/	4.6	/	/	/
Cc1c(C(=O)NN=Cc2cccnc2)sc(N)c1C#N	/	/	-4.2	/	/	/
COc1cccc2c1C(=N)c1c(O)c3c(c(O)c1C2=O)CC(O)(C(C)=O)CC3OC1CC(N)C(O)C(C)O1 (configuration not stated)	/	/	/	/	/	-16.1
SMILES	A3G deaminase	A3A deaminase	UCH37 DUB inh	AHR act	PolyA inhibitor	Arrestin-AP2 inh
COC(=O)NN=Cc1cc(OC)c(O)c([N+](=O)[O-])c1	/	/	14.1	/	/	/
Cc1ccc(C=NNc2ccc(C(=O)O)cc2)o1	/	/	15.4	/	/	/
CNC(=O)c1ccsc1NC(=O)c1ccc(Cl)s1	-7.5	-4.2	-33.0	66.2*	-6.5	-1.7
COc1cc(OC)c(C(=O)Nc2cc(Cl)ccc2-n2cncn2)cc1OC	-8.8	3.3	0.1	59.2*	0.2	-10.7
CC(C)C(=O)Nc1cccc(-c2csc(-c3ccccc3)n2)c1	-1.1	0.1	1.1	68.1*	-14.0	16.2
O=C(c1ccccc1)n1ccn(-c2ccccc2)c1=S	-8.6	-3.0	-11.5	50.8*	-5.4	8.6
O=C(O)COc1ccccc1C=NNC(=O)CSc1nc2ccccc2n1Cc1ccccc1	/	/	4.4	/	/	/

Screening results (PubChem)
